From PubChem
E coli WT inh: blocks growth of wild type E. coli BW25113; E. coli BW25113 growth inhibition, OD600; inhibition, % at 10 µM; actives 0.05% (n = 20,000); AID 552; in the data active = inhibition above about 40%;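 also: bacteria exposed to compound for 20 hours at 37 °C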
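Assay system: Bacterial strain in a whole-cell growth screen | Amount: Inoculum from a 1:1000 dilution of a 1.5 h subculture | Detection: Absorbance at 615 nm as a measure of bacterial growth | Timing: 20 h exposure, 37 °C | Buffer or medium: LB plus kanamycin 50 µg/mL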
Numbers without * were called inactive. The sample as a whole holds a higher share of hits than the screen did.

SMILES	E coli WT inh
CN(C)[C@@H]1C(=O)C(C(N)=O)=C(O)[C@@]2(O)C(=O)C3=C(O)c4c(O)cccc4[C@@](C)(O)[C@H]3[C@H](O)[C@@H]12	40*
C#CCN(C)C(C)Cc1ccccc1 (stereo not given)	4
CN1CCN(C(=O)OC2c3nccnc3C(=O)N2c2ccc(Cl)cn2)CC1 (stereo not given)	0
CC1=C(C(=O)N2CCC3(CC2)OCCO3)C2(CCC(C)CC2)OC1=O (stereo not given)	-4
NCC1(CC(=O)O)CCCCC1	7
